Sampled rows, rich in hits. Any-hit rate of the full collection: about 3.1%.
KCNK9 inh: KCNK9 potassium channel inhibitors, primary screen, HEK293 cells, thallium flux. actives 1.2% (n = 310,000). B-score at 10 µM. AID 488922, 2010. Potassium channel subfamily K member 9 (Homo sapiens), Q9NPC2. FluxOR thallium flux fluorescence; stronger effect = lower value;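 active = ratio B-score over 3 SD below the library mean, with starting fluorescence within 5 SD of its mean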;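 also: negative B-score means less thallium flux so channel inhibition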
Target sequence (Q9NPC2 whole entry, looked up): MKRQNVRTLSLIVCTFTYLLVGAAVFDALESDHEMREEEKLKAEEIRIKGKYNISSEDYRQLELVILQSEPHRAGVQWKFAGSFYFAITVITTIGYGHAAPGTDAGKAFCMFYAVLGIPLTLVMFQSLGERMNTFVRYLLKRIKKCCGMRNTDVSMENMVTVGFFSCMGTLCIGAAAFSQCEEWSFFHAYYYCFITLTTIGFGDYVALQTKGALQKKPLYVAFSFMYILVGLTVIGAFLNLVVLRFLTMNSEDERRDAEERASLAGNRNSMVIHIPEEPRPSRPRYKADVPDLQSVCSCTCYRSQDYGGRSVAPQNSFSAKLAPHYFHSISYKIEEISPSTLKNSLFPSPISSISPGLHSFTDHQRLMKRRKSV
KCNK3 block: human KCNK3 channel inhibitors, primary screen, CHO cells, FluxOR thallium flux, B-score; AID 602410, 2012; Potassium channel subfamily K member 3 (Homo sapiens), O14649; actives 0.84% (n = 340,000); B-score at 10 µM; FluxOR fluorescence; stronger effect = lower value;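 active = B-score under library mean minus 4 SD, starting fluorescence ratio at most library mean plus 5 SD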;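 also: more negative B-score means stronger inhibition of thallium flux through KCNK3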
KCNQ1 block: inhibitors of human KCNQ1 channel, primary screen, cell-based, thallium flux, high-throughput | B-score at 10 µM | AID 2642, 2010 | actives 1.3% (n = 310,000) | CHO-K1 KCNQ1, FluxOR thallium flux fluorescence; stronger effect = higher value;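 active = compounds whose thallium flux B-score, printed positive for inhibition, exceeds three library SD while starting fluorescence stays within three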;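 also: channel opened by potassium depolarization with thallium stimulus after 20 min compound exposure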
KCNQ1 act: potentiators or activators of KCNQ1 channel, primary screen, cell-based, thallium flux, high-throughput; Potassium voltage-gated channel subfamily KQT member 1 (Homo sapiens), P51787; CHO-K1 KCNQ1, thallium flux FluxOR fluorescence; stronger effect = higher value; B-score at 10 µM; actives 0.35% (n = 310,000);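 active = fluorescence ratio B-score, a plate-corrected score, at least three library SD, with initial intensity B-score within 5 SD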
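Assay system: CHO-K1 cells stably expressing KCNQ1; Medium: assay buffer with matched DMSO; Also added: K+/Tl+ depolarizing stimulus; Dosing: single dose; Timing: dye 90 min, compound 20 min, room temperature; Measured by: kinetic FluxOR thallium fluorescence, 10-s 1-Hz baseline, 110-s post-stimulus read; Read-out: peak-minus-minimum fluorescence over initial fluorescence, negative-control normalized, B-scored.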
hERG rescue: hERG rescue from dofetilide block, primary screen, cell-based, CHO-hERG, FluxOR thallium flux, dofetilide IC70; Voltage-gated inwardly rectifying potassium channel KCNH2 (Homo sapiens), Q12809; dofetilide IC70 present; activation (rescue from dofetilide block), less the hit threshold, % at 10 µM; actives 0.51% (n = 310,000);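 active = activation above the mean of controls blocked by dofetilide plus 5 SD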;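 also: thallium influx through hERG after potassium depolarization seen as dye fluorescence rise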
KCNK9 inh conf: KCNK9 potassium channel inhibitors, confirmation, HEK293 cells, thallium flux, duplicate; shares compounds with KCNK9 inh; FluxOR thallium flux fluorescence; inhibition, % at 10 µM; actives 43% (n = 4,900); AID 492992, 2010;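 active = thallium signal inhibited by more than 5 SD of the compound-free buffer control wells, on both duplicate plates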
Kir21 sel: mouse Kir2.1 channel inhibition, confirmation, selectivity assay for KCNK9 modulator project, cell-based, HEK293, thallium flux. actives 4% (n = 4,900). AID 492993, 2010. shares compounds with KCNK9 inh. Kir2.1 cells, FluxOR thallium flux fluorescence. inhibition, % at 10 µM;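 active = thallium signal drop more than 5 SD beyond the mean of the no-compound control wells, seen in both duplicate plates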;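 also: signal is fluorescence rise after thallium addition divided by baseline fluorescence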
HEK293 Tl ctr: thallium flux in non-induced HEK293 cells, confirmation, counter-screen for KCNK9 inhibitor project, cell-based, second counter screen, non-induced KCNK9-HEK293 | shares compounds with KCNK9 inh | FluxOR thallium flux | inhibition, % at 10 µM | actives 40% (n = 4,900) | AID 492997, 2010;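 active = thallium signal drop beyond 5 SD of the untreated control mean, on both duplicate plates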
Numbers stand for hits; n = inactive; x = not tested or not shown.

SMILES	KCNK9 inh	KCNK3 block	KCNQ1 block	KCNQ1 act	hERG rescue	KCNK9 inh conf	Kir21 sel	HEK293 Tl ctr
COc1cc(-c2c(-c3ccc4c(c3)OCO4)noc2-c2ccsc2)ccc1F	-11	n	n	n	n	56%	n	36%
Cc1ccc(C)c(OCCC(=O)OCC(=O)Nc2ccc(C)c(S(=O)(=O)N3CCCCC3)c2)c1	-11	n	n	n	n	n	n	29%
O=C(CCCOc1ccc(Cl)cc1Cl)NC(Cc1ccccc1)C(=O)O (stereo not given)	x	n	x	x	x	x	x	x
CC(C)(C)c1ccc(Cn2c(=N)n(CC(O)c3ccco3)c3ccccc32)cc1 (stereo not given)	-11	-12	9	n	n	40%	43%	26%
Cc1cc(Cn2nc(-c3ccccc3C)cc2C(=O)O)on1	x	n	x	x	x	x	x	x
FC(F)(F)c1nnc(-c2ccccc2)nc1Oc1ccc(Cl)cc1Cl	n	n	11	n	n	n	n	n
CCOC(=O)/C(=N\Nc1cccc(C(F)(F)F)c1)N(CCOC)CCOC	-8.3	n	n	n	n	44%	n	34%
Cc1cccc(Nc2nc(N)c([N+](=O)[O-])c(N3CC(C)CC(C)C3)n2)c1 (stereo not given)	n	n	n	n	n	x	x	x
CCCN1CCC(=O)N([C@H](CO)CC(C)C)CC1	n	n	n	n	n	x	x	x
O=C1NC2CCCCC2C(=O)N1OS(=O)(=O)c1ccccc1 (stereo not given)	x	n	x	x	x	x	x	x
CCOc1ccc(NC(=O)COc2ccc(OC)cc2)cc1	n	n	n	n	n	x	x	x
COc1ccc(NC(=O)CS(=O)(=O)c2cn(CC(=O)N3CCCC3)c3ccccc23)c(OC)c1	n	n	n	n	n	x	x	x
O=S(=O)(Nc1ccon1)c1ccc(Br)cc1	n	n	n	n	n	x	x	x
CCOC(=O)C1CCN(C(=O)C2CCN(S(=O)(=O)c3cc(Cl)ccc3OCC)CC2)CC1	n	n	n	n	n	x	x	x
O=c1sc2ccccc2n1COc1ccccc1	x	n	x	x	x	x	x	x
COc1ccc(Br)cc1/C=N/NC(=O)c1ccc(OC)c(OC)c1	n	n	n	n	n	x	x	x
COc1ccc(NC(=O)CCc2ccc(OC)c(OC)c2)cn1	n	n	n	n	n	x	x	x
COc1ccc(N=C2SC(CC(=O)Nc3ccccc3OC)C(=O)N2Cc2ccco2)cc1 (stereo not given)	n	n	n	n	n	n	n	n
CCOc1ccc(S(=O)(=O)NCCC(=O)NCC(c2ccccc2OC)N2CCCC2)cc1 (stereo not given)	n	n	n	n	n	x	x	x
Cc1cc(NC(=S)NC(=O)c2ccccc2)ccc1-c1cc2ccccc2oc1=O	n	n	n	n	n	x	x	x
C=CCc1cccc(/C=N/NC(=O)c2ccccc2Br)c1O	n	n	n	n	n	x	x	x
CC1CC(NC(=O)C2(C)CC2(Cl)Cl)CC(C)(C)C1 (stereo not given)	n	n	n	n	n	x	x	x
COc1ccc(OCC(=O)NC(=S)Nc2ccccc2F)cc1	n	n	n	n	n	n	n	n
CC(C)(C)c1cc(OC(=O)C2CCCC2)ccc1O	-8.2	n	n	n	n	58%	n	n
O=C(NC12CC3CC(CC(C3)C1)C2)c1ccc(-c2ccccc2Cl)o1	n	n	n	n	n	n	n	n
SMILES	KCNK9 inh	KCNK3 block	KCNQ1 block	KCNQ1 act	hERG rescue	KCNK9 inh conf	Kir21 sel	HEK293 Tl ctr
CCN(C[C@H]1N[C@@](CC)(C(=O)OC)[C@H]2C(=O)N(Cc3ccccc3)C(=O)[C@@H]12)C(=O)c1ccc(C(C)(C)C)cc1	x	n	x	x	x	x	x	x
O=C(NC(NC1CCS(=O)(=O)C1)C(=O)c1ccccc1)c1ccc(Cl)cc1 (stereo not given)	n	n	n	n	n	x	x	x
COc1cccc2c1cc1c(=O)n(CC(=O)NCCCN3CCN(C)CC3)nc(C)n12	n	n	n	n	n	x	x	x
COc1ccc(C(=O)Nc2ccc(N3CCN(Cc4ccccc4)CC3)cc2)cc1	n	n	n	n	n	x	x	x
CC(C)=C1C(=O)NN(c2ccc(F)c(Cl)c2)C1=O	n	n	n	n	n	x	x	x
N#CC1=C(N)Oc2cc(N)ccc2C1c1cccc(F)c1 (stereo not given)	n	n	n	n	n	x	x	x
Cc1sc(NC(=O)c2ccco2)c(C(c2cccnc2)N2CCC(C)CC2)c1C (stereo not given)	-14	n	9	n	n	66%	n	42%
Cc1ccc(-c2nnc(N3CCC(C)CC3)c3ccccc23)cc1	n	n	n	n	n	x	x	x
S=c1nc(C2COc3ccccc3O2)[nH][nH]1 (stereo not given)	n	n	n	n	n	n	n	n
CCOC(=O)C(C(C)=O)c1c(Br)c(O)c(O)c2c(C(=O)c3ccc(C)cc3)coc12 (stereo not given)	-15	n	9	n	n	70%	n	46%
CCOC(=O)c1c(CSc2ccc(C)cc2)n(C)c2cc(Br)c(O)c(CN(C)C)c12	n	n	n	n	n	x	x	x
COC(=O)c1cc(Cl)c(NC(=O)/C=C/c2ccc(OC)c(OC)c2)cc1OC	n	n	n	n	n	x	x	x
Cc1cc(C)cc(NC2=CC(=O)CC(c3ccco3)C2)c1 (stereo not given)	-12	n	n	n	n	37%	n	24%
CCOc1ccccc1NC1=C(Cl)C(=O)N(c2ccc(OC)cc2)C1=O	-17	n	n	n	n	64%	n	42%
COc1ccc(-c2ccc(-c3cc(=O)oc4c(C(C)C)ccc(C)c34)cc2)cc1	x	n	x	x	x	x	x	x
C=CCOc1ccc(/C=C2\SC(=S)N(NS(=O)(=O)c3ccc(C)cc3)C2=O)cc1	n	n	n	24	n	n	n	n
Brc1ccc(OCc2nnc(SCC3CCCCC3)o2)cc1	-8.85	n	n	n	n	26.0%	n	36.0%
COc1ccc(-c2csc(Nc3ccc(S(=O)(=O)Nc4cc(C)on4)cc3)n2)cc1C	-8.74	n	n	n	n	55.5%	n	n
O=C(NCC1CC1)C1(C(F)(F)F)CC(CCc2ccccc2)CCCO1 (stereo not given)	n	n	n	n	n	n	n	n
CN(C)CCCN(C(=O)c1ccc2c(c1)OCCO2)c1nc2cc3c(cc2s1)OCO3	n	n	n	n	n	x	x	x
CCCCn1c(SCc2nc(N)nc(Nc3ccccc3C)n2)nc2ccccc2c1=O	-9.5	n	n	n	n	40%	n	n
Cc1ccnc(NC(=S)N2CCN(c3cccc(C(F)(F)F)c3)CC2)c1	n	n	n	n	n	n	n	n

Screening data: PubChem, Johns Hopkins Ion Channel Center
